Publication PMC3431585 (Channels, 2012)
Where two headings read alike, the source gives them in different places. One block for each molecule: values may come before it.

Assays:
homomeric CNGA1 channels = molecular target: T1, homomeric CNGA1 channels (Bos taurus, UniProt Q00194); experiment: Inside-out patch-clamp of oocyte patches expressing rod homomeric CNGA1 channels; assay type: biochemical, bovine
T1 sequence (Q00194 1-690): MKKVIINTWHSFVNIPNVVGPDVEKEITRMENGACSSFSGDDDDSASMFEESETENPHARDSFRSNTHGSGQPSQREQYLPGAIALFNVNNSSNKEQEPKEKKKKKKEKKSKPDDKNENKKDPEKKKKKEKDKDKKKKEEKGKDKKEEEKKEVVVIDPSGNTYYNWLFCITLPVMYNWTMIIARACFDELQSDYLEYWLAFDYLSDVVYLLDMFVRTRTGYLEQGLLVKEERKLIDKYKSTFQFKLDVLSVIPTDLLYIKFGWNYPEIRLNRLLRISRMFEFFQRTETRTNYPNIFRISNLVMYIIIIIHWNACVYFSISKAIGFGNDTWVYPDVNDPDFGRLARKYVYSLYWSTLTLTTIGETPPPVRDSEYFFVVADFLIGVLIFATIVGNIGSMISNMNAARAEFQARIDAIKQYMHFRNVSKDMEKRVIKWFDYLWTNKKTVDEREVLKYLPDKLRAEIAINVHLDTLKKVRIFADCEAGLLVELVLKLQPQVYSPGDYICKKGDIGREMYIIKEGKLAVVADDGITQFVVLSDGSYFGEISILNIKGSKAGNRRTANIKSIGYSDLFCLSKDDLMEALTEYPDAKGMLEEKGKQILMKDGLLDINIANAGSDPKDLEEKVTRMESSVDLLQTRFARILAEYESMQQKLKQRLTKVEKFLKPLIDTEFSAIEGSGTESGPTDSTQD

[1] = molecular target: T2, homomeric human CNGA3 channels (Homo sapiens, UniProt Q16281); assay type: biochemical; conditions: for EC50: read-out: K1/2 cGMP (Hill fit); for IMAX cAMP (Hill fit): normalized to maximum cGMP current; for gating effect (increase in cGMP apparent affinity) compared with MMP9: within 40 min of exposure, MMP2 10 nM, trypsin 10 nM, collagenase 100 nM
T2 sequence (Q16281 1-694): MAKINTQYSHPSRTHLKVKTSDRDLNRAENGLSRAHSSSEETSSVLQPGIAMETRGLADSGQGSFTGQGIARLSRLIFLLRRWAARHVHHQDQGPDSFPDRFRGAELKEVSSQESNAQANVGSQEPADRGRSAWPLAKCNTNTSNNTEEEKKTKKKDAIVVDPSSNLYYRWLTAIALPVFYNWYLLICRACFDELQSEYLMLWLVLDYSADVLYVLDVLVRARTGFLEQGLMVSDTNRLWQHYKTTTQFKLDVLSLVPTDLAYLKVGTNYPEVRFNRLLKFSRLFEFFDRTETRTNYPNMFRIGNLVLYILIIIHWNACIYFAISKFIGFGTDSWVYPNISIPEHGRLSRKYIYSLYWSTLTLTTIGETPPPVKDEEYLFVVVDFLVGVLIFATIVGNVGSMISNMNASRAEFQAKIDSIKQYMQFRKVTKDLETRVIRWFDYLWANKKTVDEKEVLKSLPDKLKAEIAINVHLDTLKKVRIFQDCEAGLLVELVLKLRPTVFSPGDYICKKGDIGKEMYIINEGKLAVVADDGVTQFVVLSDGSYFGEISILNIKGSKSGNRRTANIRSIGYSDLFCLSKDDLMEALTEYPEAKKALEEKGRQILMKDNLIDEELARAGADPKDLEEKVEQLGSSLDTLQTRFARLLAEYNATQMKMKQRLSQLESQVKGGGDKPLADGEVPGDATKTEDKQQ

[2] = molecular target: T3, heteromeric CNGA3 + CNGB3 channels (Homo sapiens, UniProt Q16281+Q9NQW8); assay type: biochemical
T3 sequence (Q16281 1-694): T2 sequence (Q16281 1-694)
T3 sequence (Q9NQW8 1-809): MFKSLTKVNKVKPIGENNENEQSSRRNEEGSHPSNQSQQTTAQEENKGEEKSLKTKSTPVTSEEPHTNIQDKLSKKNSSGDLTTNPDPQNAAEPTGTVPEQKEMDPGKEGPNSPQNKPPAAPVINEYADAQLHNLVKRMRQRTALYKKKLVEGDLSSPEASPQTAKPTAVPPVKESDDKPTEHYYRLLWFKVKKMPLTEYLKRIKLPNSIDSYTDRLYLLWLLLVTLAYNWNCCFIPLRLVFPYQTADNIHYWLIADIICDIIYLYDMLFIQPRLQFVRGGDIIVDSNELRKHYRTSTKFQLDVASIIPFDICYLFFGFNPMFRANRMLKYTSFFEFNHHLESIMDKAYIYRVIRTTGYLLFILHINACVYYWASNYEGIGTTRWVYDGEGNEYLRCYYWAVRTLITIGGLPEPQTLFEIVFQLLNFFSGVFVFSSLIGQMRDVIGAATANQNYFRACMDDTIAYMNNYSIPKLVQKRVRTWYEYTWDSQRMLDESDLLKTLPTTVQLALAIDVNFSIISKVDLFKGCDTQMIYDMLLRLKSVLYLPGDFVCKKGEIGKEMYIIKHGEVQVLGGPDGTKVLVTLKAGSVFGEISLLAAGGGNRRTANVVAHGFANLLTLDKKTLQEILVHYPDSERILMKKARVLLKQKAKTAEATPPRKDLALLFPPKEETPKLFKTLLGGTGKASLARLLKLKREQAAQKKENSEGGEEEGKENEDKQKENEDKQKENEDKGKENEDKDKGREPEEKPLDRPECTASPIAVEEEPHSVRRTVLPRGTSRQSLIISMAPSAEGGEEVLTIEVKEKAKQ

[3] = molecular target: heteromeric CNGA1 + CNGB1 channels (UniProt Q00194+Q14028); assay type: biochemical, bovine CNGA1, human CNGB1; conditions: for EC50: read-out: K1/2 cGMP (Hill fit)
[4] = molecular target: native rod photoreceptor CNG channels; experiment: Inside-out patches excised from Xenopus rod outer segments; assay type: biochemical, Xenopus laevis
Outline: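 Retinas dissected from Xenopus laevis into frog Ringer's (pH 7.6), and rod outer segments freed by gentle agitation. Inside-out patches (pipettes 3–6 MΩ) at 20–23°C, with 130 mM NaCl, 0.2 mM EDTA, 3 mM HEPES (pH 7.2) solutions.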

[5] = representative control patch, t40 (Fig 4B)
[6] = representative control patch, t60 (Fig 1B)
[7] = representative control patch, t0 (Fig 9C)
[8] = representative control patch, t40 (Fig 9C)
[9] = representative control patch, t0 (Fig 1F)
[10] = representative control patch, t80 (Fig 1F)

Sequence of heteromeric CNGA1 + CNGB1 channels (Q14028 whole entry, one chain of several): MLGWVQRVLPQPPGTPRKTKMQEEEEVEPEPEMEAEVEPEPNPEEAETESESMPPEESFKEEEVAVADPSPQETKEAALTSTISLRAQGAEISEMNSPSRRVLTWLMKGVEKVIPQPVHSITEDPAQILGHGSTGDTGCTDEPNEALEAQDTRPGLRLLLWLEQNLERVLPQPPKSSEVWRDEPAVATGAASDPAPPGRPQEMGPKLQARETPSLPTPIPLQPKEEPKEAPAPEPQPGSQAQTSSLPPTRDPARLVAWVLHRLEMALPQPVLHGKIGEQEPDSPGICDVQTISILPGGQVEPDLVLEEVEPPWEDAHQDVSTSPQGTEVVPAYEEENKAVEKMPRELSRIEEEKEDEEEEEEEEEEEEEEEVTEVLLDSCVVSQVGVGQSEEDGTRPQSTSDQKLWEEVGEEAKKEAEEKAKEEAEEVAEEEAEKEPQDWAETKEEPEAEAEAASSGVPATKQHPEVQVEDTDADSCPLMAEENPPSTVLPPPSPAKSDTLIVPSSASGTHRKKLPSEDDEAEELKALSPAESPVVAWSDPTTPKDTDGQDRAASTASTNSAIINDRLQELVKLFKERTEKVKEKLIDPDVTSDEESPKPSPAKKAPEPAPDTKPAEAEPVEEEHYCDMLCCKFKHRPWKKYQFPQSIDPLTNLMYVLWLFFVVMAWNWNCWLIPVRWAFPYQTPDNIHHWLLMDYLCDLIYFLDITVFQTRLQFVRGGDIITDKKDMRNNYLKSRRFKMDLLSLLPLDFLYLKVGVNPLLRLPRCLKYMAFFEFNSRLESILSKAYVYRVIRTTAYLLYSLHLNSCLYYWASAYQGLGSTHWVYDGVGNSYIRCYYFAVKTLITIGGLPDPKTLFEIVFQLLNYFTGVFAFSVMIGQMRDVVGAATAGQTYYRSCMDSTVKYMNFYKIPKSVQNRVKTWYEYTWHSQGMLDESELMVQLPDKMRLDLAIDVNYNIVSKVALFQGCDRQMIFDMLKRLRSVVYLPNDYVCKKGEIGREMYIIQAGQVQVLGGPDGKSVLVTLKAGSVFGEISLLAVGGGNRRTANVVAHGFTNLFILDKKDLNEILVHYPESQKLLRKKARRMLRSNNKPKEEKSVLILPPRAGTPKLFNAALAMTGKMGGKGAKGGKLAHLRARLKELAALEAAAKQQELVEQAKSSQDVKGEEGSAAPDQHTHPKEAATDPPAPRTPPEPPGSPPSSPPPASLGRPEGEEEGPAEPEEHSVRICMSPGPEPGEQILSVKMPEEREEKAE

Molecule: Nc1nc2c(ncn2[C@@H]2O[C@@H]3COP(=O)(O)O[C@H]3[C@H]2O)c(=O)[nH]1 [cGMP, cyclic guanosine monophosphate]
equilibrium constant for the allosteric transition (L) (homomeric CNGA1 channels; A1 control, cGMP, 40 min post excision (Fig 10B)): 40
nH cGMP (Hill fit) (homomeric CNGA1 channels; representative control patch, t0 (Fig 9A)): 2.2
IMAX cGMP (Hill fit) (homomeric CNGA1 channels; representative control patch, t0 (Fig 9A), normalized to maximum t0 cGMP current): 1.0
nH cGMP (Hill fit) (homomeric CNGA1 channels; representative control patch, t40 (Fig 9A)): 2.2
equilibrium constant for the allosteric transition (L) ([1]; A3 control, cGMP, 80 min post excision, allosteric model fit (Fig 10A)): 180
Hill slope nH, cGMP ([1]; control patches, 60 min, n = 6): 2.2 ± 0.2
EC50 [1, 5]: 8 µM
EC50 [1, 6]: 10.3 µM
nH cGMP (Hill fit) ([1]; representative control patch, t0 (Fig 1B)): 2.9
IMAX cGMP (Hill fit) ([1]; representative control patch, t0 (Fig 1B), normalized to maximum t0 cGMP current): 1.0
nH cGMP (Hill fit) [1, 5]: 2.3
nH cGMP (Hill fit) [1, 6]: 2.1
2 μM cGMP current, I2μM/IMAX ([2]; control, 80 min, n = 4-6): 0.03 ± 0.006
EC50 ([2]; read-out: K1/2,GMP, time-matched control, 80 min, n = 4-6): 16.4 µM
EC50 ([2]; read-out: K1/2 cGMP (Hill fit), representative control patch, t0 (Fig 8A)): 15.7 µM
EC50 ([2]; read-out: K1/2 cGMP (Hill fit), representative control patch, t80 (Fig 8A)): 16.5 µM
nH cGMP (Hill fit) ([2]; representative control patch, t0 (Fig 8A)): 2.1
IMAX cGMP (Hill fit) ([2]; representative control patch, t0 (Fig 8A), normalized to maximum t0 cGMP current): 1.0
nH cGMP (Hill fit) ([2]; representative control patch, t80 (Fig 8A)): 1.9
equilibrium constant for the allosteric transition (L) ([3]; A1+B1 control, cGMP, 40 min post excision (Fig 10B)): 20
EC50 [3, 7]: 59.4 µM
EC50 [3, 8]: 55.6 µM
nH cGMP (Hill fit) [3, 7]: 2.3
IMAX cGMP (Hill fit) ([3]; representative control patch, t0 (Fig 9C), normalized to maximum t0 cGMP current): 1.0
nH cGMP (Hill fit) [3, 8]: 2.4
EC50 ([4]; read-out: K1/2 cGMP (Hill fit), representative control patch, t0 (Fig 11A)): 19.3 µM
EC50 ([4]; read-out: K1/2 cGMP (Hill fit), representative control patch, t25 (Fig 11A)): 28.1 µM
EC50 ([4]; read-out: initial K1/2 cGMP, native CNG channels, initial value): 23.5 ± 2.1 µM
nH cGMP (Hill fit) ([4]; representative control patch, t0 (Fig 11A)): 2.6
nH cGMP (Hill fit) ([4]; representative control patch, t25 (Fig 11A)): 2.6

Molecule: Nc1ncnc2c1ncn2[C@@H]1O[C@@H]2COP(=O)(O)O[C@H]2[C@H]1O [cAMP, cyclic adenosine monophosphate]
efficacy of cAMP, IcAMP/IMAX ([1]; control patches, 60 min, n = 6): 0.15 ± 0.05
nH cAMP (Hill fit) [1, 9]: 1.1
IMAX cAMP (Hill fit) [1, 9]: 0.29
nH cAMP (Hill fit) [1, 10]: 1.0
IMAX cAMP (Hill fit) [1, 10]: 0.14

B2: MMP2: active human recombinant MMP2 (Calbiochem, PF023), closely related gelatinase/metalloproteinase (protein, UniProt P08253 110-660, looked up)
72 kDa type IV collagenase: YNFFPRKPKWDKNQITYRIIGYTPDLDPETVDDAFARAFQVWSDVTPLRFSRIHDGEADIMINFGRWEHGDGYPFDGKDGLLAHAFAPGTGVGGDSHFDDDELWTLGEGQVVRVKYGNADGEYCKFPFLFNGKEYNSCTDTGRSDGFLWCSTTYNFEKDGKYGFCPHEALFTMGGNAEGQPCKFPFRFQGTSYDSCTTEGRTDGYRWCGTTEDYDRDKKYGFCPETAMSTVGGNSEGAPCVFPFTFLGNKYESCTSAGRSDGKMWCATTANYDDDRKWGFCPDQGYSLFLVAAHEFGHAMGLEHSQDPGALMAPIYTYTKNFRLSQDDIKGIQELYGASPDIDLGTGPTPTLGPVTPEICKQDIVFDGIAQIRGEIFFFKDRFIWRTVTPRDKPMGPLLVATFWPELPEKIDAVYEAPQEEKAVFFAGNEYWIYSASTLERGYPKPLTSLGLPPDVQRVDAAFNWSKNKKTYIFAGDKFWRYNEVKKKMDPGFPKLIADAWNAIPDNLDAVVDLQGGGHSYFFKGAYYLKLENQSLKSVKFGSIKSDWLGC
gating effect (increase in cGMP apparent affinity) compared with MMP9 [1]: indistinguishable from the effect produced by MMP9

Continued, values first:

effect on the increased persistent current after MMP9 ([2]; data not shown): inhibited
Molecule: CCCCNc1ccc(C(=O)OCCN(C)C)cc1 [tetracaine]

gating effect (increase in cGMP apparent affinity) compared with MMP9 [1]: failed to produce similar gating effects
Molecule: collagenase

gating effect (increase in cGMP apparent affinity) compared with MMP9 [1]: failed to produce similar gating effects
B1: trypsin: extracellular serine protease, Trypsin-EDTA (Gibco, 25200) (protein, UniProt P00761 9-231, looked up)
Trypsin: IVGGYTCAANSIPYQVSLNSGSHFCGGSLINSQWVVSAAHCYKSRIQVRLGEHNIDVLEGNEQFINAAKIITHPNFNGNTLDNDIMLIKLSSPATLNSRVATVSLPRSCAAAGTECLISGWGNTKSSGSSYPSLLQCLKAPVLSDSSCKSSYPGQITGNMICVGFLEGGKDSCQGDSGGPVVCNGQLQGIVSWGYGCAQKNKPGVYTKVCNYVNWIQQTIAAN
modifications: EDTA
